Test results published in ChEMBL document CHEMBL4715918, “Syntheses and evaluation of acridone-naphthalimide derivatives for regulating oncogene PDGFR-β expression” (Bioorg Med Chem, 2021).

Columns and labels:
[1] = Binding affinity to FAM-labeled 5'-biotin-d[TATAGCTATA-HEG-TATAGCTATA]- 3' duplex DNA (unknown origin) by microscale thermophoresis assay
Procedure, shortened: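 Microscale thermophoresis with DNA held constant at 1 µM. Compound serially diluted 3:4 from 10 µM over 12 points. Samples run in standard glass capillaries with LED and laser power both at 20%. KD derived by fitting.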

[2] = test system: MCF7; test: Induction apoptosis in human MCF7 cells assessed as late apoptotic cells at 5 uM incubated for 24 hrs by Annexin-FTTC/PI staining based flow cytometric analysis (reference value: 0%); assay type: functional
[3] = test system: MCF7; test: Antitumour activity against human MCF7 cells xenografted in nude BALB/c mouse assessed as tumour growth inhibition at 2.5 mg/kg, ip administered for 34 days relative to control; assay type: functional; details: 816 h, time 34 day, read-out: TGI
[4] = test system: MCF7; test: Antitumour activity against human MCF7 cells xenografted in nude BALB/c mouse assessed as tumour volume at 2.5 mg/kg, ip administered for 34 days (reference value: 1530 mm3); assay type: functional; details: time 34 day
[5] = test system: MCF7; test: Induction apoptosis in human MCF7 cells assessed as necrotic cells at 5 uM incubated for 24 hrs by Annexin-FTTC/PI staining based flow cytometric analysis (reference value: 0.11%); assay type: functional
[6] = Binding affinity to 5'-FAM-GCGTCCACCCTCCCTGCCCCGCCGCCCCCCCTTCTCCCAGC-TAMRA-3' i-motif DNA (unknown origin) at pH 5.5 assessed as unfolding i-motif structure
[7] = Binding affinity to 5'-FAM-GCGTCCACCCTCCCTGCCCCGCCGCCCCCCCTTCTCCCAGC-TAMRA-3' i-motif DNA (unknown origin) assessed as unfolding i-motif structure by measuring reduction in I585/I518 ratio by FRET assay; details: dose 2-10 equiv
Procedure, shortened: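 FRET probe: i-motif oligonucleotide dual-labelled with FAM donor and TAMRA acceptor, 10 µM in 30 mM BPES buffer with 1 mM EDTA, KCl, thermally annealed. Compound was added in equal volume at increasing concentrations. Emission was scanned 500–700 nm and corrected for the compound's own signal. Read-out was the I585/I518 ratio, with the titration run at pH 6.2.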

[8] = test system: MCF7; test: Antitumour activity against human MCF7 cells xenografted in nude BALB/c mouse assessed as tumour volume at 5 mg/kg, ip administered for 34 days (reference value: 1530 mm3); assay type: functional; details: time 34 day

Cc1ccc2c(c1)c(=O)c1cc(C(=O)NCCCN(C)CCCN3C(=O)c4cccc5c(N6CCN(C)CC6)ccc(c45)C3=O)ccc1n2-c1ccc(C(=O)NCCCN(C)CCCN2C(=O)c3cccc4c(N5CCN(C)CC5)ccc(c34)C2=O)cc1
Kd [1]: 529 µM | Activity [2]: 51.1% | inhibition in vivo at 2.5 mg/kg [3]: 34.9% | Activity [4]: 985.1 mm3 | Activity [5]: 2.42% | Activity [6]: Dose-dependent effect | Activity [7]: Dose-dependent effect | Activity [8]: 780 mm3
